# Reference: ChEMBL document CHEMBL3822361, “Novel 1,6-naphthyridin-2(1H)-ones as potential anticancer agents targeting Hsp90” (Eur J Med Chem, 2016)
# The source made the active and inactive calls. The rule behind the calls is not given here.
# What was measured:
# [1] = system: MCF7; experiment: Effect on actin level in human MCF7 cells at 1.5 times IC50 measured after 48 hrs by western blot analysis; type: cell-based; settings: mcf7, 48 h
# Outline: (§1)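 Cells seeded in 6-well plates, 24 h at 37 °C, 5% CO2, then exposed 48 h to compound or 17-AAG in DMSO (1% final) or to vehicle. Lysed 2 h on ice in buffer with protease and phosphatase inhibitors, sonicated, protein measured by BCA. Equal protein run on SDS-PAGE, moved to PVDF, primary antibodies overnight at 4 °C, HRP secondary 1 h, ECL chemiluminescence.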
# [2] = system: MDA-MB-468; experiment: Cell cycle arrest in human MDA-MB-468 cells at 10 uM measured after 48 hrs by propidium iodide staining-based FACS analysis; type: functional
# Outline: (§2)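 MDA-MB-468 seeded 40,000/well in 24-well plates, 24 h at 37 °C, 5% CO2, then treated 48 h with compounds in DMSO (1% final). Cells trypsinized, washed in PBS, fixed in 70% ethanol, rehydrated in PBS, stained with propidium iodide in PBS. Phase distribution (G1, S, G2/M, polyploid, subG1) read by flow cytometry.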
# [3] = system: MCF7; experiment: Effect on HSP90 level in human MCF7 cells at 1.5 times IC50 measured after 48 hrs by western blot analysis; type: cell-based; settings: mcf7, 48 h; outline: as §1
# [4] = system: MDA-MB-468; experiment: Antiproliferative activity against human MDA-MB-468 cells measured after 48 hrs by MTT assay; type: functional, cell-based; settings: MDA-MB-468, 48 h
# Outline: (§3)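 Cells grown in DMEM with 2 mM L-glutamine, penicillin/streptomycin and 5% FBS at 37 °C, 5% CO2; seeded 6000/well in 96-well plates, attached 24 h. Compounds added over a concentration range in DMSO (1% final), 48 h. MTT (2.5 mg/mL in PBS) added for 3.5 h, formazan dissolved in DMSO, OD 570 nm. Growth relative to 1% DMSO; IC50 from separate triplicate experiments.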
# [5] = system: MDA-MB-468; experiment: Effect on HSP90 level in human MDA-MB-468 cells at 1.5 times IC50 measured after 48 hrs by western blot analysis; type: cell-based; settings: mda-mb-468, 48 h; outline: as §1
# [6] = system: MCF7; experiment: Antiproliferative activity against human MCF7 cells measured after 48 hrs by MTT assay; type: functional, cell-based; settings: MCF7, 48 h; outline: as §3
# [7] = target: T1, Heat shock protein HSP90 (Homo sapiens) (UniProt P07900+P08238); experiment: Inhibition of HSP90 in human MCF-7 cells assessed as ER-alpha protein degradation at 1.5 times IC50 measured after 48 hrs by western blot analysis
# [8] = system: MDA-MB-468; experiment: Effect on actin level in human MDA-MB-468 cells at 1.5 times IC50 measured after 48 hrs by western blot analysis; type: cell-based; settings: mda-mb-468, 48 h; outline: as §1
# [9] = system: MDA-MB-468; experiment: Effect on cell cycle in human MDA-MB-468 cells assessed as accumulation at subG1-phase at 10 uM measured after 48 hrs by propidium iodide staining-based FACS analysis; type: functional; outline: as §2
# [10] = target: T1, Heat shock protein HSP90 (Homo sapiens); experiment: Inhibition of HSP90 in human MCF7 cells assessed as ER-alpha protein degradation at 1.5 times IC50 measured after 48 hrs by western blot analysis; type: cell-based; outline: as §1
# [11] = system: MDA-MB-468; experiment: Induction of apoptosis in human MDA-MB-468 cells assessed as mortality at 10 uM measured after 48 hrs by Annexin V-FITC/propidium iodide staining-based flow cytometry; type: functional; settings: MDA-MB-468, 48 h
# Outline: (§4)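 MDA-MB-468 cells seeded in wells, held 24 h at 37 °C in 5% CO2, then exposed to compound in DMSO (1% DMSO final) for 48 h. Floating and trypsinised adherent cells pooled, PBS-washed, stained with annexin V-FITC plus propidium iodide in binding buffer 15 min on ice in the dark. Flow cytometry, ≥10 000 events per sample; annexin V-positive cells scored apoptotic.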
# [12] = target: T1, Heat shock protein HSP90 (Homo sapiens); experiment: Inhibition of HSP90 in human MDA-MB-468 cells assessed as Raf-1 protein degradation at 1.5 times IC50 measured after 48 hrs by western blot analysis; type: cell-based; outline: as §1
# [13] = target: T1, Heat shock protein HSP90 (Homo sapiens); experiment: Inhibition of HSP90 in human MCF7 cells assessed as Raf-1 protein degradation at 1.5 times IC50 measured after 48 hrs by western blot analysis; type: cell-based; outline: as §1
# [14] = system: MDA-MB-468; experiment: Effect on cell cycle distribution in human MDA-MB-468 cells assessed as accumulation at G2/M-phase at 2 uM measured after 48 hrs by propidium iodide staining-based flow cytometry; type: functional; outline: as §2
# [15] = system: MDA-MB-468; experiment: Induction of apoptosis in human MDA-MB-468 cells at 2 uM measured after 48 hrs by Annexin V-FITC/propidium iodide staining-based flow cytometry; type: functional, cell-based
# Outline: (§5)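 Cells incubated 24 h at 37 °C, 5% CO2, then given compounds in DMSO (1% final) for 48 h. Floating and trypsinized adherent cells pooled, PBS-washed, stained with annexin V-FITC plus propidium iodide in binding buffer, 15 min on ice in the dark. Flow cytometry, ≥10 000 events per sample; annexin V-positive cells scored as apoptotic.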
# [16] = system: MCF7; experiment: Antiproliferative activity against human MCF7 cells measured after 5 days by MTS assay; type: functional, cell-based; settings: MCF7, 120 h
# [17] = system: MDA-MB-468; experiment: Effect on cell cycle in human MDA-MB-468 cells assessed as accumulation at subG1-phase at 15 uM measured after 48 hrs by propidium iodide staining-based FACS analysis; type: functional; outline: as §2
# [18] = system: MDA-MB-468; experiment: Induction of apoptosis in human MDA-MB-468 cells assessed as mortality at 15 uM measured after 48 hrs by Annexin V-FITC/propidium iodide staining-based flow cytometry; type: functional; settings: MDA-MB-468, 48 h; outline: as §4
# [19] = system: MDA-MB-468; experiment: Cell cycle arrest in human MDA-MB-468 cells at 15 uM measured after 48 hrs by propidium iodide staining-based FACS analysis; type: functional; outline: as §2
# [20] = target: T1, Heat shock protein HSP90 (Homo sapiens); experiment: Inhibition of HSP90 in human MCF7 cells assessed as induction of prosurvival heat shock response at 1.5 times IC50 measured after 48 hrs by Western blot analysis; type: cell-based; outline: as §1
# [21] = system: MDA-MB-468; experiment: Induction of apoptosis in human MDA-MB-468 cells at 4 uM measured after 48 hrs by Annexin V-FITC/propidium iodide staining-based flow cytometry; type: functional, cell-based; outline: as §5
# [22] = system: MDA-MB-468; experiment: Effect on cell cycle distribution in human MDA-MB-468 cells assessed as accumulation at G2/M-phase at 4 uM measured after 48 hrs by propidium iodide staining-based flow cytometry; type: functional; outline: as §2
smiles,measurement,setting,value
COc1ccc(C(=O)Nc2cc3cnc(N4CCN(CCO)CC4)cc3n(C)c2=O)cc1,Activity,[1],Non-toxic
same,Activity,[2],inactive
same,Activity,[3],Non-toxic
same,IC50,[4],10.5 µM
same,Activity,[5],Non-toxic
same,IC50,[6],8.59 µM
same,inhibition,[7],Active
same,Activity,[8],Non-toxic
same,Activity,[9],Active
same,inhibition,[10],Active
same,mortality at 10 µM,[11],40%
same,inhibition,[12],Active
same,inhibition,[13],Active
CC(=O)Nc1cc2cnc(NCCN(C)C)cc2n(C)c1=O,IC50,[4],> 100 µM
same,IC50,[6],> 100 µM
CN(C)CCNc1cc2c(cn1)cc(NC(=O)c1ccc(Cl)cc1)c(=O)n2C,Activity,[1],Non-toxic
same,Activity,[3],Non-toxic
same,IC50,[4],1.64 µM
same,Activity,[5],Non-toxic
same,IC50,[6],3.09 µM
same,Activity,[14],Active
same,inhibition,[7],Active
same,Activity,[8],Non-toxic
same,Activity,[15],Active
same,inhibition,[10],Active
same,inhibition,[12],Active
same,inhibition,[13],Active
CO[C@@H]1[C@@H](OC(N)=O)[C@@H](O)[C@H](Oc2ccc3c(O)c(NC(=O)c4ccc(O)c(CC=C(C)C)c4)c(=O)oc3c2C)OC1(C)C [NOVOBIOCIN],IC50,[4],338 µM
same,IC50,[6],293 µM
Cn1c(=O)c(NC(=O)/C=C/c2ccccc2)cc2cnc(NCCN3CCOCC3)cc21,IC50,[4],> 100 µM
same,IC50,[6],> 100 µM
C=CCNC1=C2C[C@@H](C)C[C@H](OC)[C@H](O)[C@@H](C)/C=C(\C)[C@H](OC(N)=O)[C@@H](OC)/C=C\C=C(/C)C(=O)NC(=CC1=O)C2=O [TANESPIMYCIN],IC50,[4],1.57 µM
same,IC50,[6],0.029 µM
same,Activity,[14],Active
same,IC50,[16],0.005 µM
CN(C)CCNc1cc2c(cn1)cc(NC(=O)c1ccncc1)c(=O)n2C,IC50,[4],8.36 µM
same,IC50,[6],36.6 µM
Cn1c(=O)c(NC(=O)c2cc3ccccc3s2)cc2cnc(NCCN3CCOCC3)cc21,IC50,[4],> 100 µM
same,IC50,[6],> 100 µM
CN(C)CCNc1cc2c(cn1)cc(NC(=O)c1ccc(N)cc1)c(=O)n2C,IC50,[4],20.4 µM
same,IC50,[6],55.8 µM
Cn1c(=O)c(NC(=O)c2cccc(-c3ccccc3)c2)cc2cnc(N3CCN(CCO)CC3)cc21,Activity,[1],Non-toxic
same,Activity,[3],Toxic
same,Activity,[17],Active
same,IC50,[4],14.7 µM
same,Activity,[5],Toxic
same,mortality at 15 µM,[18],80%
same,IC50,[6],15.2 µM
same,Activity,[19],inactive
same,inhibition,[7],Active
same,Activity,[8],Non-toxic
same,inhibition,[20],Active
same,inhibition,[10],Active
same,inhibition,[12],Active
same,inhibition,[13],Active
Cn1c(=O)c(NC(=O)c2ccncc2)cc2cnc(NCCN3CCOCC3)cc21,IC50,[4],> 100 µM
same,IC50,[6],4.47 µM
CN(C)CCNc1cc2c(cn1)cc(NC(=O)c1cccc(-c3ccccc3)c1)c(=O)n2C,Activity,[1],Non-toxic
same,Activity,[3],Toxic
same,IC50,[4],1.68 µM
same,Activity,[5],Toxic
same,IC50,[6],1.93 µM
same,Activity,[14],inactive
same,inhibition,[7],Active
same,Activity,[8],Non-toxic
same,Activity,[15],Active
same,inhibition,[20],Active
same,inhibition,[10],Active
same,inhibition,[12],Active
same,inhibition,[13],Active
CC(=O)Nc1cc2cnc(NCCN3CCOCC3)cc2n(C)c1=O,IC50,[4],> 100 µM
same,IC50,[6],> 100 µM
COc1cccc(C(=O)Nc2cc3cnc(NCCN(C)C)cc3n(C)c2=O)c1,IC50,[4],17.4 µM
same,IC50,[6],43.2 µM
COc1cccc(C(=O)Nc2cc3cnc(NCCN4CCOCC4)cc3n(C)c2=O)c1,IC50,[4],> 100 µM
same,IC50,[6],> 100 µM
Cn1c(=O)c(NC(=O)c2ccc(O)cc2)cc2cnc(NCCN3CCOCC3)cc21,IC50,[4],> 100 µM
same,IC50,[6],> 100 µM
CCCNc1cc2c(cn1)cc(NC(=O)c1cccc(-c3ccccc3)c1)c(=O)n2C,Activity,[1],Non-toxic
same,Activity,[3],Non-toxic
same,IC50,[4],1.87 µM
same,Activity,[5],Non-toxic
same,IC50,[6],6 µM
same,Activity,[14],Active
same,inhibition,[7],Active
same,Activity,[8],Non-toxic
same,Activity,[15],inactive
same,inhibition,[10],Active
same,inhibition,[12],Active
same,inhibition,[13],Active
COc1cc(C(=O)Nc2cc3cnc(NCCN(C)C)cc3n(C)c2=O)cc(OC)c1OC,IC50,[4],15.6 µM
same,IC50,[6],21.5 µM
CN(C)CCNc1cc2c(cn1)cc(NC(=O)c1cc3ccccc3s1)c(=O)n2C,Activity,[1],Non-toxic
same,Activity,[3],Non-toxic
same,IC50,[4],3.57 µM
same,Activity,[5],Non-toxic
same,IC50,[6],12 µM
same,inhibition,[7],inactive
same,Activity,[8],Non-toxic
same,Activity,[21],Active
same,inhibition,[10],inactive
same,inhibition,[12],inactive
same,inhibition,[13],inactive
same,Activity,[22],Active
Cn1c(=O)c(NC(=O)c2ccc(N)cc2)cc2cnc(NCCN3CCOCC3)cc21,IC50,[4],> 100 µM
same,IC50,[6],> 100 µM
COc1ccc(C(=O)Nc2cc3cnc(N4CCN(C)CC4)cc3n(C)c2=O)cc1,IC50,[4],12.6 µM
same,IC50,[6],35.4 µM
COc1cc(C(=O)Nc2cc3cnc(NCCN4CCOCC4)cc3n(C)c2=O)cc(OC)c1OC,IC50,[4],> 100 µM
same,IC50,[6],48.6 µM
CN(C)CCNc1cc2c(cn1)cc(NC(=O)c1ccccc1)c(=O)n2C,IC50,[4],18.3 µM
same,IC50,[6],35.1 µM
Cn1c(=O)c(NC(=O)c2ccc(Cl)cc2)cc2cnc(NCCN3CCOCC3)cc21,IC50,[4],> 100 µM
same,IC50,[6],6.35 µM
COc1ccc(C(=O)Nc2cc3cnc(NCCN4CCOCC4)cc3n(C)c2=O)cc1,IC50,[4],> 100 µM
same,IC50,[6],> 100 µM
Cn1c(=O)c(NC(=O)c2cccc(-c3ccccc3)c2)cc2cnc(NCCN3CCOCC3)cc21,Activity,[1],Non-toxic
same,Activity,[3],Non-toxic
same,IC50,[4],1.96 µM
same,Activity,[5],Non-toxic
same,IC50,[6],4.85 µM
same,Activity,[14],Active
same,inhibition,[7],Active
same,Activity,[8],Non-toxic
same,Activity,[15],inactive
same,inhibition,[10],Active
same,inhibition,[12],Active
same,inhibition,[13],Active
COc1ccc(C(=O)Nc2cc3cnc(NCCN(C)C)cc3n(C)c2=O)cc1,IC50,[4],15.7 µM
same,IC50,[6],37.3 µM
CN(C)CCNc1cc2c(cn1)cc(NC(=O)/C=C/c1ccccc1)c(=O)n2C,IC50,[4],12.1 µM
same,IC50,[6],27.4 µM
Cn1c(=O)c(NC(=O)c2ccccc2)cc2cnc(NCCN3CCOCC3)cc21,IC50,[4],> 100 µM
same,IC50,[6],> 100 µM
